Active and inactive are the calls of the source. The calls are words filed in the database; no cut-off is given here.

For experiment [1], the species on record is Danio rerio. The experiment in a line: Inhibition of B-myb-mediated mitotic deffects in zebrafish bmyb mutant embryo assessed as intra-Sphase and G2/M checkpoint inhibition in presence of 2 mM caffeine at 10 ug/ml. In short, it runs like this: (§1)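 crb embryos given 2 mM caffeine or none at 4 hpf. Thirty minutes later […] aphidicolin added, then incubated overnight to 24 hpf at 28.5 °C in E3 with 1% DMSO. Mitotic accumulation read by whole-mount phospho-histone H3 staining, with pH3-positive cells counted in the tail distal to the yolk extension.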

The species named for experiment [2] is Danio rerio. The experiment in a line: Inhibition of B-myb-mediated mitotic deffects in zebrafish bmyb mutant embryo assessed as intra-Sphase and G2/M checkpoint inhibition at 10 ug/ml. In short, it runs like this: as §1
The species entered for experiment [3] is Danio rerio. Nature of the experiment: Inhibition of B-myb-mediated mitotic deffects in zebrafish bmyb mutant crb embryos at 50 mM. In short, it runs like this:
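crb heterozygote intercross embryos exposed from 4 hpf to 24 hpf at 28.5 °C in E3 with 1% DMSO (aphidicolin […]; hydroxyurea 50 mM). Fixed in 4% paraformaldehyde, whole-mount stained for phospho-histone H3 (Ser10), genotyped by RFLP. pH3-positive cells counted in the tail distal to the yolk extension, or mutant phenotype scored by eye.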

The species entered for experiment [4] is Danio rerio. The experiment in a line: Inhibition of B-myb-mediated mitotic deffects in zebrafish bmyb mutant crb embryos at 50 mM.
The target in experiment [5] is T1, B-myb (Danio rerio) (UniProt Q4KMF7).
T1 sequence (whole entry): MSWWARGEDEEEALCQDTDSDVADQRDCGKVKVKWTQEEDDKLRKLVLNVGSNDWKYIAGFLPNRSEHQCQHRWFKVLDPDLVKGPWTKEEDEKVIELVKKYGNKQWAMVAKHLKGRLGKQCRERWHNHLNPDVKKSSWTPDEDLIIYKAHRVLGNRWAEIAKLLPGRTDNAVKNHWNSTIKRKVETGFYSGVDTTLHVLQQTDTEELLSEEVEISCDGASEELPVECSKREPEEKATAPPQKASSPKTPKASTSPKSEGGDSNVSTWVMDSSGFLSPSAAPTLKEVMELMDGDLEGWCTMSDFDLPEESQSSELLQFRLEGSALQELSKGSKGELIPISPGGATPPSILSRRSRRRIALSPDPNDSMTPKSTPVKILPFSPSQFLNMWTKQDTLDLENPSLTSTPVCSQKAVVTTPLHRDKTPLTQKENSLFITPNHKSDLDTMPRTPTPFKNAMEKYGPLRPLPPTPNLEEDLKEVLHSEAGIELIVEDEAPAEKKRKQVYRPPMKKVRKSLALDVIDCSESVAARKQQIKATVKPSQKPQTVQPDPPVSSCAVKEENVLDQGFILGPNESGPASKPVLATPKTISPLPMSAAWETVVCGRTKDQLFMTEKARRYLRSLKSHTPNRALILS
Nature of the experiment: Inhibition of B-myb-mediated mitotic deffects in wild-type zebrafish assessed as suppression of apoptosis at […] at 24 hrs post fertilization by TUNEL assay. In outline: (§2)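 Embryos treated overnight (from 4 hpf) with […] drug, washed at 24 hpf. Apoptosis read by TUNEL staining at 24 hpf, and by brain opacity morphology at 30 hpf.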

Experiment [6] has as its target T1, B-myb (Danio rerio). The experiment in a line: Inhibition of B-myb-mediated mitotic deffects in wild-type zebrafish embryo assessed as accumulation of cells in early S phase at […] at 24 hrs post fertilization for 6 hrs by flow cytometry in presence of 10 mM BrdU. In outline:
(§3)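 Wild-type embryos exposed 24–30 hpf (6 h at 28.5 °C) to […] drug. Embryos disaggregated, immunostained for pH3 and DNA content measured by flow cytometry (G1/S/G2M fractions). For S-phase confirmation, embryos labelled with BrdU and incorporation read by whole-mount immunostaining and FACS.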

The species named for experiment [7] is Danio rerio. The experiment in a line: Inhibition of B-myb-mediated mitotic deffects in zebrafish bmyb mutant crb embryos assessed as increase in cyclin B1 mRNA expression. In short, it runs like this:
(§4)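 Wild-type and crb embryos treated with […] drug, then whole-mount in situ hybridization for cyclin B1.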

Experiment [8] is filed under the species Danio rerio. The experiment in a line: Inhibition of B-myb-mediated mitotic deffects in zebrafish bmyb mutant crb embryos assessed as suppression of cells without spindles at 8 mM at 24 hrs post fertilization by pH3 and alpha tubulin staining. In short, it runs like this:
(§5)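 Embryos treated overnight with […] drug, then double-stained for α-tubulin and pH3. Spindles counted in the body distal to the yolk ball. DAPI-stained cells with condensed chromatin counted manually in one field at the tail tip.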

The species named for experiment [9] is Danio rerio. Nature of the experiment: Inhibition of B-myb-mediated mitotic deffects in zebrafish bmyb mutant embryo assessed as increase in mitotic cells with condensed chromatin at 10 uM by pH3 and alpha tubulin staining. Type of experiment: cell-based.
Experiment [10] is filed under the species Danio rerio. The experiment in a line: Inhibition of B-myb-mediated mitotic deffects in zebrafish bmyb mutant crb embryos at […]. The note with it: TDE = time-dependent effect. In short, it runs like this:
(§6)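 crb heterozygote incrosses; embryos in E3 with 1% DMSO at 28.5 °C, compound added at 4 hpf and kept until 24 hpf ([…] except in dose-response). Fixed in 4% paraformaldehyde and whole-mount stained for serine-10-phosphorylated histone H3. All pH3-positive cells in the tail distal to the yolk extension counted, at least five embryos per condition. Embryos genotyped by RFLP. ED50 from dose-response.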

Experiment [11] concerns the target T1, B-myb (Danio rerio). Nature of the experiment: Inhibition of B-myb-mediated mitotic deffects in wild-type zebrafish embryo assessed as accumulation of cells in early S phase at […] at 24 hrs post fertilization for 6 hrs by flow cytometry. In short, it runs like this: as §3
The species named for experiment [12] is Danio rerio. Nature of the experiment: Inhibition of B-myb-mediated mitotic deffects in zebrafish bmyb mutant crb embryos assessed as prometaphase arrest at 10 uM by pH3 and alpha tubulin staining.
For experiment [13], the species on record is Danio rerio. The experiment in a line: Inhibition of B-myb-mediated mitotic deffects in zebrafish bmyb mutant crb embryos assessed as suppression of polyploidy at 8 mM at 24 hrs post fertilization by TUNEL assay. In outline:
(§7)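 Control and treated embryos, […] overnight, disaggregated and DNA content (2n/4n/8n) measured by flow cytometry. Individual-embryo FACS used a cell-suspension aliquot for genotyping.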

Experiment [14] deals with T1, B-myb (Danio rerio). Nature of the experiment: Inhibition of B-myb-mediated mitotic deffects in wild-type zebrafish assessed as increase in cyclin B1 mRNA expression. In short, it runs like this: as §4
Experiment [15] deals with T1, B-myb (Danio rerio). The experiment in a line: Inhibition of B-myb-mediated mitotic deffects in wild-type zebrafish assessed as number of centrosomes in pH3 -positive cells at […] at 24 hrs post fertilization by pH3 and […] staining. Type of experiment: cell-based.
The species entered for experiment [16] is Danio rerio. The experiment in a line: Inhibition of B-myb-mediated mitotic deffects in zebrafish bmyb mutant crb embryos assessed as reduction in abnormalities in mitotic spindle by pH3 and alpha tubulin staining. The note with it: concentration not given here. In outline: as §5
The species named for experiment [17] is Danio rerio. Nature of the experiment: Inhibition of B-myb-mediated mitotic deffects in zebrafish bmyb mutant crb embryos. In outline:
as §6

For experiment [18], the species on record is Danio rerio. The experiment in a line: Inhibition of B-myb-mediated mitotic deffects in zebrafish bmyb mutant crb embryos assessed as suppression of apoptosis at 8 mM at 24 hrs post fertilization by TUNEL assay. In outline: as §2
The target in experiment [19] is T1, B-myb (Danio rerio). The experiment in a line: Inhibition of B-myb mediated mitotic deffects in wild-type zebrafish assessed as suppression of polyploidy at […] at 24 hrs post fertilization […]. In short, it runs like this:
as §7

For experiment [20], the target named is T1, B-myb (Danio rerio). The experiment in a line: Inhibition of B-myb-mediated mitotic deffects in wild-type Zebrafish assessed as suppression of cells without spindles at […] at 24 hrs post fertilization by pH3 and alpha tubulin staining. In outline:
as §5

A short description of experiment [21]: Induction of S to M phase cell cycle progression in zebrafish bmyb mutant embryo cells assessed as Brdu incorporation. In kind it is functional, Danio rerio.
The species named for experiment [22] is Danio rerio. Nature of the experiment: Inhibition of B-myb-mediated mitotic deffects in zebrafish bmyb mutant crb embryos assessed as number of centrosomes in pH3 -positive cells at […] at 24 hrs post fertilization by pH3 and gamma tubulin staining. Type of experiment: cell-based. In outline: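 Centrosomes detected with a monoclonal anti-γ-tubulin antibody (1:1,000) in embryos treated overnight with […] drug.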

Take `C[C@@]1(CO)[C@H](O)CC[C@@]2(C)[C@H]1CC[C@H]1C[C@@H]3C[C@@]12CC[C@]3(O)CO`: the inhibition entry in the experiment listed under Danio rerio [1], in the experiment filed under Danio rerio [2], in the experiment filed under Danio rerio [3] and in the experiment listed under Danio rerio [4] was “Active” in each case.
As to `NC(=O)NO`, the inhibition entry in the experiment filed under Danio rerio [3] and in the experiment listed under Danio rerio [4] was “Active” in each case.
Take `O=C(Nc1ncccc1O)C12CC3CC(CC(C3)C1)C2` [PERSYNTHAMIDE]: the inhibition result on B-myb (Danio rerio) [5], on B-myb (Danio rerio) [6], in the experiment listed under Danio rerio [7], in the experiment listed under Danio rerio [8], on B-myb (Danio rerio) [11] and in the experiment filed under Danio rerio [12] was “Active” in each case. Further, the inhibition entry in the experiment filed under Danio rerio [13], on B-myb (Danio rerio) [14], on B-myb (Danio rerio) [15], in the experiment filed under Danio rerio [18], at B-myb (Danio rerio) [19] and at B-myb (Danio rerio) [20] was “Active” each time. For the same molecule, the inhibition result in the experiment listed under Danio rerio [22] was “Active”. Besides, in the experiment listed under Danio rerio [9], the fold change (FC) worked out at 4. The inhibition result is “tde” in the experiment listed under Danio rerio [10] and 55% in the experiment listed under Danio rerio [16]. The ED50 in the experiment filed under Danio rerio [17] was determined as 5 µM. Besides, the Activity in [21] is recorded as 60%.
